Measurements reported in ChEMBL document CHEMBL1126125, “Synthesis and antibacterial activity of 1-(substituted pyrrolyl)-7-(substituted amino)-6-fluoro-1,4-dihydro-4-oxo-3- quinolinecarboxylic acids” (1992).
Values after ≈ are worked out from the molar mass of the structure shown.

What was measured:
[1] = system: Staphylococcus aureus; assay: In vitro antibacterial activity against Staphylococcus aureus ATCC 6538p.; format: functional
Outline: (§1)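 Agar dilution MIC. Organisms grown overnight in brain-heart infusion broth at 37 °C. Compound stock of 5 mg/mL serially diluted two-fold in BHI agar, giving final test concentrations of 200 to […] μg/mL. Plates incubated 24 h at 37 °C. MIC read as the lowest concentration that inhibited visible growth.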

[2] = system: Escherichia coli; assay: In vitro antibacterial activity against Escherichia coli ATCC 25922.; format: functional; outline: as §1

Row | Compound | MIC [1] [µg/mL] | MIC [2] [µg/mL]
1 | Cn1cc(-n2cc(C(=O)O)c(=O)c3cc(F)c(N4CCCC4)cc32)c([N+](=O)[O-])c1 | > 100 | > 100
2 | Cn1cc(-n2cc(C(=O)O)c(=O)c3cc(F)c(N4CCCNCC4)cc32)c([N+](=O)[O-])c1 | 100 (≈ 233 µM) | 100 (≈ 233 µM)
3 | CC1CCCN(c2cc3c(cc2F)c(=O)c(C(=O)O)cn3-c2ccc([N+](=O)[O-])cc2)C1 (stereo not drawn) | > 100 | > 100
4 | Cn1cc(-n2cc(C(=O)O)c(=O)c3cc(F)c(N4CCNCC4)cc32)c([N+](=O)[O-])c1 | 100 (≈ 241 µM) | 100 (≈ 241 µM)
5 | CN1CCN(c2cc3c(cc2F)c(=O)c(C(=O)O)cn3-c2cn(C)cc2[N+](=O)[O-])CC1 | 100 (≈ 233 µM) | 100 (≈ 233 µM)
6 | Cn1cc(N)c(-n2cc(C(=O)O)c(=O)c3cc(F)c(N4CCNCC4)cc32)c1 | 100 (≈ 259 µM) | 50 (≈ 130 µM)
7 | Cn1cc(-n2cc(C(=O)O)c(=O)c3cc(F)c(Cl)cc32)c([N+](=O)[O-])c1 | 100 (≈ 273 µM) | 100 (≈ 273 µM)
8 | O=C(O)c1cn(-c2ccc([N+](=O)[O-])cc2)c2cc(N3CCCC3)c(F)cc2c1=O | > 100 | > 100
9 | Cn1cc(-n2cc(C(=O)O)c(=O)c3cc(F)c(N4CCCCC4)cc32)c([N+](=O)[O-])c1 | 50 (≈ 121 µM) | 100 (≈ 241 µM)
10 | CC1CN(c2cc3c(cc2F)c(=O)c(C(=O)O)cn3-c2cn(C)cc2[N+](=O)[O-])CCN1 (stereo not drawn) | 100 (≈ 233 µM) | 100 (≈ 233 µM)

Next, values leading:

Row | MIC [1] [µg/mL] | MIC [2] [µg/mL] | Compound
11 | 50 (≈ 137 µM) | 100 (≈ 273 µM) | Cn1cc([N+](=O)[O-])cc1-n1cc(C(=O)O)c(=O)c2cc(F)c(Cl)cc21
12 | 25 (≈ 58.4 µM) | > 100 | CC1CCCN(c2cc3c(cc2F)c(=O)c(C(=O)O)cn3-c2cn(C)cc2[N+](=O)[O-])C1 (stereo not drawn)
13 | 25 (≈ 58.6 µM) | 12.5 (≈ 29.3 µM) | CN1CCN(c2cc3c(cc2F)c(=O)c(C(=O)O)cn3-c2ccc([N+](=O)[O-])cc2)CC1
14 | 0.195 (≈ 0.488 µM) | 0.39 (≈ 0.976 µM) | CN1CCN(c2cc3c(cc2F)c(=O)c(C(=O)O)cn3-c2ccc(F)cc2)CC1 [DIFLOXACIN]
15 | 12.5 (≈ 29.2 µM) | > 100 | CC1CCN(c2cc3c(cc2F)c(=O)c(C(=O)O)cn3-c2cn(C)cc2[N+](=O)[O-])CC1
16 | 3.12 (≈ 7.29 µM) | 100 (≈ 233 µM) | CC1CCCN(c2cc3c(cc2F)c(=O)c(C(=O)O)cn3-c2cc([N+](=O)[O-])cn2C)C1 (stereo not drawn)
17 | 6.25 (≈ 14.6 µM) | 3.12 (≈ 7.28 µM) | CN1CCN(c2cc3c(cc2F)c(=O)c(C(=O)O)cn3-c2cc([N+](=O)[O-])cn2C)CC1
18 | 6.25 (≈ 17.2 µM) | 12.5 (≈ 34.5 µM) | O=C(O)c1cn(-c2ccc([N+](=O)[O-])cc2)c2cc(Cl)c(F)cc2c1=O
19 | 0.78 (≈ 1.95 µM) | 12.5 (≈ 31.2 µM) | Cn1cc([N+](=O)[O-])cc1-n1cc(C(=O)O)c(=O)c2cc(F)c(N3CCCC3)cc21
